Activity calls are given as the source filed them. The rule behind the calls is not given here.
Columns and labels:
Sus scrofa = species on record: Sus scrofa; assay: Inhibition of pig AE assessed as ratio of pseudo-first-order inhibition rate constant to inhibitor concentration
Outline: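 Pig AE in 39.5 mM citric acid, 121 mM Na2HPO4, 1 mM EDTA, 0.1% CHAPS, 0.015% Brij, 1 mM DTT.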

[1] = Inhibition of Trichomonas vaginalis G3 AE1 expressed in Pichia pastoris after 20 mins
Outline: (§1)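 Recombinant AE zymogens expressed in Pichia pastoris; SmAE and TvAE1 autoactivated in 0.5 M sodium acetate, 4 mM DTT, pH 4.5, 37 °C, 3 h to overnight; IrAE used without activation. Buffer 0.1 M citrate phosphate, 4 mM DTT, pH 6.8 (SmAE, TvAE1) or pH 5.5 (IrAE). Inhibitor 2.0–0.0002 µM final, 20 min preincubation at room temperature; 10 µM final Cbz-Ala-Ala-Asn-AMC, 20 min; IC50 from RFU/min vs concentration.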

[2] = Inhibition of Ixodes ricinus AE expressed in Pichia pastoris after 20 mins; outline: as §1
[3] = Inhibition of Schistosoma mansoni AE expressed in Pichia pastoris after 20 mins; outline: as §1
Schistosoma mansoni = assay: Inhibition of Schistosoma mansoni AE assessed as ratio of pseudo-first-order inhibition rate constant to inhibitor concentration
Outline: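 Autoactivated recombinant SmAE added to six inhibitor concentrations (0–1 µM final) in 0.1 M citrate phosphate, 2 mM DTT, pH 6.8 with 20 µM Cbz-Ala-Ala-Asn-AMC; progress followed every 2 s for 30 min at 25 °C (ex 355, em 460 nm); kobs/[I] by nonlinear regression, corrected for substrate by factor 1.33.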

Caspase-3 (Homo sapiens) = molecular target: T1, Caspase-3 (Homo sapiens) (UniProt P42574); assay: Inhibition of caspase 3 assessed as ratio of pseudo-first-order inhibition rate constant to inhibitor concentration
T1 sequence (whole entry): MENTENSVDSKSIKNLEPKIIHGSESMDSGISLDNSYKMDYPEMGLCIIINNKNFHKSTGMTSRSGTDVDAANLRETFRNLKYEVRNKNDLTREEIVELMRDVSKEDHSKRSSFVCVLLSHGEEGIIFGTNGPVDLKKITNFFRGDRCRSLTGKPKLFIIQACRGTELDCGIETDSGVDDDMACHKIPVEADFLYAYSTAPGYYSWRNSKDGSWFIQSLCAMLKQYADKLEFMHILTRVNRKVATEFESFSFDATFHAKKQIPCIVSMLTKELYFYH
Outline: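 Caspase-3 (1 nM final) preactivated 10 min at 37 °C in 40 mM Pipes, 200 mM NaCl, 0.2% CHAPS, 20% sucrose mixed 1:1 with 20 mM DTT, pH 7.2; enzyme added to inhibitor plus Ac-Asp-Glu-Val-Asp-AMC; progress curves 20 min at 37 °C (ex 360, em 465 nm); duplicates; rates corrected for substrate (KM 9.7 µM).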

Caspase-6 (Homo sapiens) = molecular target: T2, Caspase-6 (Homo sapiens) (UniProt P55212); assay: Inhibition of caspase 6 assessed as ratio of pseudo-first-order inhibition rate constant to inhibitor concentration
T2 sequence (whole entry): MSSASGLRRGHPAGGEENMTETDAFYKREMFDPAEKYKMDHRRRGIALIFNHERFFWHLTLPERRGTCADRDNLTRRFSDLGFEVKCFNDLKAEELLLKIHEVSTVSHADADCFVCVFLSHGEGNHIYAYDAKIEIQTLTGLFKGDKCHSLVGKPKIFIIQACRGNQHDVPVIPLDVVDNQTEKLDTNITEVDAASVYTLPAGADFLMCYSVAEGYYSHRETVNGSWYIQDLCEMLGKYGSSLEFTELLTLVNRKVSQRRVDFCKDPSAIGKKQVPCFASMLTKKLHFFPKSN
Outline: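 Caspase-6 at 5 nM final, assayed in the same Pipes/NaCl/CHAPS/sucrose/DTT buffer, pH 7.2, 37 °C with Ac-Asp-Glu-Val-Asp-AMC by the progress curve method; inhibitor stocks 5 × 10^-3 to 2.42 × 10^-6 M in DMSO; rates corrected for substrate using KM 236.35 µM.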

Caspase-8 (Homo sapiens) = Caspase-8 (Homo sapiens) (UniProt Q14790); assay: Inhibition of caspase 8 assessed as ratio of pseudo-first-order inhibition rate constant to inhibitor concentration
Outline: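 Caspase-8 at 50 nM final, assayed in the same Pipes/NaCl/CHAPS/sucrose/DTT buffer, pH 7.2, 37 °C with Ac-Asp-Glu-Val-Asp-AMC by the progress curve method; inhibitor stocks 5 × 10^-3 to 2.42 × 10^-6 M in DMSO; rates corrected for substrate using KM 6.79 µM.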

[4] = molecular target: T3, Calpain-1 catalytic subunit (Homo sapiens) (UniProt P07384); assay: Inhibition of calpain 1 assessed as ratio of pseudo-first-order inhibition rate constant to inhibitor concentration
T3 sequence (whole entry): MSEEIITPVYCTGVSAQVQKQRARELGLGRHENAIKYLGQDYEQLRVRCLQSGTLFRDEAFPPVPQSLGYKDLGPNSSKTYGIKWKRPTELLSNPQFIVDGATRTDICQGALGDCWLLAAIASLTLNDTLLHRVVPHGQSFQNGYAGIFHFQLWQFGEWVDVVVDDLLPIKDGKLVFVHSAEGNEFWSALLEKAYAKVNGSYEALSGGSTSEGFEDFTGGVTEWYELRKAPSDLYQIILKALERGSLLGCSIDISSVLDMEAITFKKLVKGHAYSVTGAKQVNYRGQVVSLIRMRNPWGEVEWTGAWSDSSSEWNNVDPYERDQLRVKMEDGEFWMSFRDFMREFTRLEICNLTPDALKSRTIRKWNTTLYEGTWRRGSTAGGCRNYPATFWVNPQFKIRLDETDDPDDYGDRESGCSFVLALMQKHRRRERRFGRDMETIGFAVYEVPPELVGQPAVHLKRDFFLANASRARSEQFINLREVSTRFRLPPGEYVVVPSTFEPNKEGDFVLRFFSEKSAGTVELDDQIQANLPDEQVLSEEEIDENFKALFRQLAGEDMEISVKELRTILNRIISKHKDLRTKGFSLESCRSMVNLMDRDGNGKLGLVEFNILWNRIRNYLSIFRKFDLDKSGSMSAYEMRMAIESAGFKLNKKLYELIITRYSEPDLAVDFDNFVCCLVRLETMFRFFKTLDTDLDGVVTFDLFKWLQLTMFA

Papain (Carica papaya) = molecular target: T4, Papain (Carica papaya) (UniProt P00784); assay: Inhibition of papain assessed as ratio of pseudo-first-order inhibition rate constant to inhibitor concentration
T4 sequence (whole entry): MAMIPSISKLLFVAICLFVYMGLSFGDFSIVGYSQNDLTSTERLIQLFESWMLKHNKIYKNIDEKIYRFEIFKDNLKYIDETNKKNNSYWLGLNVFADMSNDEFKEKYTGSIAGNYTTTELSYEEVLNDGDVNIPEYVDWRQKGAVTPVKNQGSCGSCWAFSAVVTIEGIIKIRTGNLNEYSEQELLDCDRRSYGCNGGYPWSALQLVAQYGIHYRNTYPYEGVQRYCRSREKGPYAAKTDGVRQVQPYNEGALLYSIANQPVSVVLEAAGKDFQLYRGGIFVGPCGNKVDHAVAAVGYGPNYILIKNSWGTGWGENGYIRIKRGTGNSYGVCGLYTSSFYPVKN
Outline: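 Papain, about 0.29 mg/mL, incubated with inhibitor in 50 mM Hepes, 2.5 mM DTT, 2.5 mM EDTA, pH 7.5; aliquots taken over time into 53.7 µM Cbz-Phe-Arg-pNA; p-nitroanilide release read at 405 nm at room temperature; pseudo-first-order inactivation kinetics.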

[5] = molecular target: Cathepsin B (Homo sapiens) (UniProt P07858); assay: Inhibition of cathepsin B assessed as ratio of pseudo-first-order inhibition rate constant to inhibitor concentration
[6] = molecular target: Lys-gingipain HG66 (Porphyromonas gingivalis) (UniProt P72197); assay: Inhibition of Porphyromonas gingivalis gingipain K assessed as ratio of pseudo-first-order inhibition rate constant to inhibitor concentration
Outline: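 Gingipain K diluted to 4.61 nM in 0.2 M Tris-HCl, 0.1 M NaCl, 5 mM CaCl2, 2 mM DTT, pH 8.0 and incubated with inhibitor (DMSO) at room temperature; aliquots taken at intervals into buffer with Suc-Ala-Phe-Lys-AMC; fluorescence at 465 nm; pseudo-first-order kinetics.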

[7] = molecular target: T5, Clostripain (Clostridium histolyticum) (UniProt P09870); assay: Inhibition of sClostridium histolyticum clostripain assessed as ratio of pseudo-first-order inhibition rate constant to inhibitor concentration; conditions: Hathewaya histolytica
T5 sequence (whole entry): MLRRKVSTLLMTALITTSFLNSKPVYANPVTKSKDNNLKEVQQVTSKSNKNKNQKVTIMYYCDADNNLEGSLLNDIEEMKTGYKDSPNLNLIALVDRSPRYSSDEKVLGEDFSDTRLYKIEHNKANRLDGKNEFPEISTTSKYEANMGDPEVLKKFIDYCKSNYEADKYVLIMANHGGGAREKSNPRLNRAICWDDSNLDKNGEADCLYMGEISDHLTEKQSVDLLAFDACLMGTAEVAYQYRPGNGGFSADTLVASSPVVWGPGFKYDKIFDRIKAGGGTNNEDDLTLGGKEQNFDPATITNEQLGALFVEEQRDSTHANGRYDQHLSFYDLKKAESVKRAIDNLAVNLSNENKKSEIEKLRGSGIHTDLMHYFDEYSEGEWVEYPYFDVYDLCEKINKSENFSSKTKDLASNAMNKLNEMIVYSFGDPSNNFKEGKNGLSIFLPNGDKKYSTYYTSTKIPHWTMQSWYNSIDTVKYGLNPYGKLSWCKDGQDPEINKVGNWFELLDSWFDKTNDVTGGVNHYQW
Outline: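 Clostripain activated in 8 mM DTT, then incubated with inhibitor (DMSO) in 20 mM Tris-HCl, 10 mM CaCl2, 0.005% Brij 35, 2 mM DTT, pH 7.6; aliquots taken at intervals into buffer with Cbz-Phe-Arg-AMC; fluorescence at 465 nm; pseudo-first-order kinetics.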

C=CCOC(=O)/C=C/C(CC(N)=O)NC(=O)[C@H](C)NC(=O)[C@H](C)NC(=O)OCc1ccccc1 (some centres undefined)
Ratio (Sus scrofa): 776 M⁻¹ s⁻¹

C[C@H](NC(=O)OCc1ccccc1)C(=O)N[C@@H](C)C(=O)NN(CC(N)=O)C(=O)/C=C/C(=O)N(Cc1ccccc1)Cc1ccc2ccccc2c1
IC50 [1]: 6 nM
IC50 [2]: 8 nM
IC50 [3]: 70 nM
Ratio (Schistosoma mansoni): 6100 M⁻¹ s⁻¹

C[C@H](NC(=O)OCc1ccccc1)C(=O)N[C@@H](C)C(=O)NN(CC(N)=O)C(=O)/C=C/C(=O)NCCc1ccccc1
IC50 [1]: 10 nM
IC50 [2]: 350 nM
IC50 [3]: 600 nM
Activity (Caspase-3 (Homo sapiens)): inactive
Activity (Caspase-6 (Homo sapiens)): inactive
Activity (Caspase-8 (Homo sapiens)): inactive
Activity [4]: inactive
Ratio (Papain (Carica papaya)): 12 M⁻¹ s⁻¹
Activity [5]: inactive
Activity [6]: inactive
Activity [7]: inactive

C[C@H](NC(=O)OCc1ccccc1)C(=O)N[C@@H](C)C(=O)NN(CC(N)=O)C(=O)COC(=O)c1ccccc1
Ratio (Sus scrofa): 13 M⁻¹ s⁻¹

C[C@H](NC(=O)OCc1ccccc1)C(=O)N[C@@H](C)C(=O)NN(CC(N)=O)C(=O)/C=C/C(=O)N(Cc1ccccc1)Cc1cccc2ccccc12
IC50 [1]: < 1 nM
IC50 [2]: 6 nM
IC50 [3]: 62 nM
Ratio (Schistosoma mansoni): 6180 M⁻¹ s⁻¹

CCOC(=O)[C@H]1O[C@@H]1C(=O)N(CC(N)=O)NC(=O)[C@H](C)NC(=O)[C@H](C)NC(=O)OCc1ccccc1
IC50 [3]: 53 nM
Ratio (Schistosoma mansoni): 17400 M⁻¹ s⁻¹
Ratio (Sus scrofa): 43000 M⁻¹ s⁻¹
